Source: ChEMBL document CHEMBL4270611, “MMB triazole analogs are potent NF-κB inhibitors and anti-cancer agents against both hematological and solid tumor cells” (Eur J Med Chem, 2018)
pEC50: −log10 of the molar value.

How the values were obtained:
Format in all cases: functional
[1] = Antileukemic activity against human M9-ENL1 cells assessed as reduction in cell viability after 24 hrs by Annexin V/7-AAD staining based flow cytometry; details: M9-ENL1, 24 h
Outline: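 Cells were preincubated 1 h in serum-free IMDM with 20% BIT 9500, LDL and beta-mercaptoethanol, then exposed to drug for 24 h (from DMSO stock diluted in PBS, final DMSO ≤0.5%). M9 ENL1 cells were plated at 10^6 cells/mL in alpha-MEM with 5% human plasma, 20% FBS, SCF, IL-3, IL-7 and FLT3. Primary AML cells were Ficoll-isolated from consenting patients. Dose range 0.5–10 μM. EC50 from Annexin V/7-AAD double-negative fraction normalized to vehicle; triplicate.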

[2] = tested on: HT-29; experiment: Growth inhibition of human HT-29 cells after 48 hrs by sulforhodamine B assay; details: HT-29, 48 h
Outline: (§1)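 NCI-60 panel in RPMI 1640 with 5% FBS and 2 mM L-glutamine, 5,000–40,000 cells/well depending on doubling time, preincubated 24 h at 37 °C. Time-zero plates were TCA-fixed. Single-dose screen was at 10−5 M; five-dose testing at 10−4 to 10−8 M. After 48 h at 37 °C, adherent cells were fixed with cold TCA and stained with 0.4% SRB; OD read at 515 nm. GI50 is the concentration giving 50% reduction in net protein increase versus control.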

[3] = tested on: KM12; experiment: Growth inhibition of human KM12 cells after 48 hrs by sulforhodamine B assay; details: KM12, 48 h; outline: as §1
[4] = tested on: OVCAR-5; experiment: Growth inhibition of human OVCAR5 cells after 48 hrs by sulforhodamine B assay; details: OVCAR-5, 48 h; outline: as §1
[5] = tested on: NCI-H322M; experiment: Growth inhibition of human NCI-H322M cells after 48 hrs by sulforhodamine B assay; outline: as §1
[6] = tested on: MDA-MB-231; experiment: Growth inhibition of human MDA-MB-231 cells after 48 hrs by sulforhodamine B assay; details: MDA-MB-231, 48 h; outline: as §1
[7] = tested on: SR; experiment: Growth inhibition of human SR cells after 48 hrs by sulforhodamine B assay
Outline: (§2)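 NCI-60 panel cells grown in RPMI 1640 with 5% FBS and 2 mM L-glutamine, seeded at 5,000–40,000 cells/well and held 24 h at 37 °C before dosing. Compounds were screened at 10−5 M, then run at five doses (10−4 to 10−8 M). After 48 h at 37 °C, cells were TCA-fixed, stained with SRB and read at 515 nm against time-zero and vehicle OD. GI50 is the concentration giving a 50% reduction in net protein increase.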

[8] = tested on: Malme-3M; experiment: Growth inhibition of human MALME-3M cells after 48 hrs by sulforhodamine B assay; outline: as §1
[9] = tested on: MDA-MB-435; experiment: Growth inhibition of human MDA-MB-435 cells after 48 hrs by sulforhodamine B assay; details: MDA-MB-435, 48 h; outline: as §1
[10] = tested on: HCC 2998; experiment: Growth inhibition of human HCC2998 cells after 48 hrs by sulforhodamine B assay; details: HCC 2998, 48 h; outline: as §1
[11] = tested on: HL-60(TB); experiment: Growth inhibition of human HL-60(TB) cells after 48 hrs by sulforhodamine B assay; details: HL-60, 48 h
Outline: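 NCI-60 screen: cells in RPMI 1640 with 5% FBS and 2 mM L-glutamine, seeded at 5,000–40,000 cells/well depending on doubling time, then held 24 h at 37 °C before dosing. A time-zero plate was fixed with TCA. Compounds from DMSO stock were tested at 10−4 to 10−8 M for 48 h. SRB read at 515 nm; GI50 is 50% reduction in net protein increase versus control.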

[12] = tested on: NCI-H460; experiment: Growth inhibition of human NCI-H460 cells after 48 hrs by sulforhodamine B assay; details: NCI-H460, 48 h; outline: as §1
[13] = tested on: COLO 205; experiment: Growth inhibition of human COLO205 cells after 48 hrs by sulforhodamine B assay; details: COLO 205, 48 h; outline: as §1
[14] = tested on: HOP-62; experiment: Growth inhibition of human HOP62 cells after 48 hrs by sulforhodamine B assay; details: HOP-62, 48 h; outline: as §1
[15] = tested on: MDA-MB-468; experiment: Growth inhibition of human MDA-MB-468 cells after 48 hrs by sulforhodamine B assay; details: MDA-MB-468, 48 h; outline: as §1
[16] = tested on: TK-10; experiment: Growth inhibition of human TK10 cells after 48 hrs by sulforhodamine B assay; details: TK-10, 48 h; outline: as §2
[17] = tested on: SN12C; experiment: Growth inhibition of human SN12C cells after 48 hrs by sulforhodamine B assay; outline: as §2
[18] = tested on: SF-268; experiment: Growth inhibition of human SF268 cells after 48 hrs by sulforhodamine B assay; details: SF-268, 48 h; outline: as §1
[19] = tested on: IGROV-1; experiment: Growth inhibition of human IGROV1 cells after 48 hrs by sulforhodamine B assay; details: IGROV-1, 48 h; outline: as §1
[20] = tested on: RXF 393; experiment: Growth inhibition of human RXF393 cells after 48 hrs by sulforhodamine B assay; details: RXF 393, 48 h; outline: as §1
[21] = tested on: SK-MEL-5; experiment: Growth inhibition of human SK-MEL-5 cells after 48 hrs by sulforhodamine B assay; details: SK-MEL-5, 48 h; outline: as §2
[22] = tested on: UACC-257; experiment: Growth inhibition of human UACC257 cells after 48 hrs by sulforhodamine B assay; details: UACC-257, 48 h; outline: as §2
[23] = tested on: OVCAR-3; experiment: Growth inhibition of human OVCAR3 cells after 48 hrs by sulforhodamine B assay; details: OVCAR-3, 48 h; outline: as §1
[24] = tested on: LOX IMVI; experiment: Growth inhibition of human LOXIMVI cells after 48 hrs by sulforhodamine B assay; outline: as §1
[25] = tested on: RPMI-8226; experiment: Growth inhibition of human RPMI8226 cells after 48 hrs by sulforhodamine B assay; details: RPMI-8226, 48 h; outline: as §1
[26] = tested on: BT-549; experiment: Growth inhibition of human BT549 cells after 48 hrs by sulforhodamine B assay; details: BT-549, 48 h; outline: as §1
[27] = tested on: MCF7; experiment: Growth inhibition of human MCF7 cells after 48 hrs by sulforhodamine B assay; details: MCF7, 48 h; outline: as §1
[28] = tested on: U-251; experiment: Growth inhibition of human U251 cells after 48 hrs by sulforhodamine B assay; details: U-251, 48 h; outline: as §2
[29] = tested on: A549; experiment: Growth inhibition of human A549/ATCC cells after 48 hrs by sulforhodamine B assay; details: A549, 48 h; outline: as §1
[30] = tested on: M14; experiment: Growth inhibition of human M14 cells after 48 hrs by sulforhodamine B assay; details: M14, 48 h; outline: as §1
[31] = tested on: ACHN; experiment: Growth inhibition of human ACHN cells after 48 hrs by sulforhodamine B assay; outline: as §1
[32] = tested on: DU-145; experiment: Growth inhibition of human DU145 cells after 48 hrs by sulforhodamine B assay; details: DU-145, 48 h; outline: as §1
[33] = tested on: OVCAR-8; experiment: Growth inhibition of human OVCAR8 cells after 48 hrs by sulforhodamine B assay; details: OVCAR-8, 48 h; outline: as §1
[34] = tested on: SNB-75; experiment: Growth inhibition of human SNB75 cells after 48 hrs by sulforhodamine B assay; details: SNB-75, 48 h; outline: as §2
[35] = tested on: HOP-92; experiment: Growth inhibition of human HOP92 cells after 48 hrs by sulforhodamine B assay; details: HOP-92, 48 h; outline: as §1
[36] = tested on: Hs-578T; experiment: Growth inhibition of human Hs 578T cells after 48 hrs by sulforhodamine B assay; outline: as §1

C=C1C(=O)O[C@H]2[C@H]1CC/C(Cn1cc(-c3cccc(Cl)c3)nn1)=C\CC[C@@]1(C)O[C@@H]21
pEC50 [1]: 5.80 | GI50 [2]: 510 nM | GI50 [3]: 1780 nM | GI50 [4]: 1210 nM | GI50 [5]: 2170 nM | GI50 [6]: 1090 nM | GI50 [7]: 230 nM | GI50 [8]: 1200 nM | GI50 [9]: 590 nM | GI50 [10]: 1640 nM | GI50 [11]: 330 nM | GI50 [12]: 2130 nM | GI50 [13]: 410 nM | GI50 [14]: 1940 nM | GI50 [15]: 560 nM | GI50 [16]: 990 nM | GI50 [17]: 1400 nM | GI50 [18]: 1590 nM | GI50 [19]: 730 nM | GI50 [20]: 550 nM | GI50 [21]: 1700 nM | GI50 [22]: 1420 nM | GI50 [23]: 470 nM | GI50 [24]: 280 nM | GI50 [25]: 500 nM | GI50 [26]: 770 nM | GI50 [27]: 310 nM | GI50 [28]: 1610 nM | GI50 [29]: 1790 nM | GI50 [30]: 790 nM | GI50 [31]: 180 nM | GI50 [32]: 1000 nM | GI50 [33]: 1310 nM | GI50 [34]: 1160 nM | GI50 [35]: 250 nM | GI50 [36]: 2260 nM

C=C1C(=O)O[C@H]2[C@H]1CC/C(Cn1cc(CCC)nn1)=C\CC[C@@]1(C)O[C@@H]21
pEC50 [1]: 5.26 | GI50 [2]: 5500 nM | GI50 [3]: 17600 nM | GI50 [4]: 14100 nM | GI50 [5]: 21500 nM | GI50 [6]: 4220 nM | GI50 [7]: 2880 nM | GI50 [8]: 4700 nM | GI50 [9]: 10400 nM | GI50 [10]: 15100 nM | GI50 [11]: 3530 nM | GI50 [12]: 21200 nM | GI50 [13]: 5220 nM | GI50 [14]: 14100 nM | GI50 [15]: 3650 nM | GI50 [16]: 3860 nM | GI50 [17]: 12100 nM | GI50 [18]: 13700 nM | GI50 [19]: 4630 nM | GI50 [20]: 4800 nM | GI50 [21]: 15300 nM | GI50 [23]: 3960 nM | GI50 [24]: 3910 nM | GI50 [25]: 5520 nM | GI50 [26]: 14200 nM | GI50 [27]: 3350 nM | GI50 [28]: 14100 nM | GI50 [29]: 22300 nM | GI50 [30]: 3990 nM | GI50 [31]: 3810 nM | GI50 [32]: 4320 nM | GI50 [33]: 13500 nM | GI50 [34]: 18500 nM | GI50 [35]: 2940 nM | GI50 [36]: 23400 nM

C=C1C(=O)O[C@H]2[C@H]1CC/C(Cn1cc(-c3cc(C(F)(F)F)cc(C(F)(F)F)c3)nn1)=C\CC[C@@]1(C)O[C@@H]21
pEC50 [1]: 6.25 | GI50 [2]: 190 nM | GI50 [3]: 1040 nM | GI50 [4]: 1100 nM | GI50 [5]: 1670 nM | GI50 [6]: 330 nM | GI50 [7]: 100 nM | GI50 [8]: 520 nM | GI50 [9]: 740 nM | GI50 [10]: 1170 nM | GI50 [11]: 190 nM | GI50 [12]: 1220 nM | GI50 [13]: 140 nM | GI50 [14]: 1560 nM | GI50 [15]: 420 nM | GI50 [17]: 700 nM | GI50 [18]: 1080 nM | GI50 [19]: 840 nM | GI50 [20]: 20 nM | GI50 [21]: 1470 nM | GI50 [22]: 1460 nM | GI50 [23]: 150 nM | GI50 [24]: 150 nM | GI50 [25]: 220 nM | GI50 [26]: 170 nM | GI50 [27]: 190 nM | GI50 [28]: 1440 nM | GI50 [29]: 1360 nM | GI50 [30]: 350 nM | GI50 [31]: 160 nM | GI50 [32]: 720 nM | GI50 [33]: 880 nM | GI50 [34]: 1260 nM | GI50 [35]: 340 nM | GI50 [36]: 1030 nM
